Results on 12 compounds are retold here after ChEMBL document CHEMBL3593165, “Enzymatic synthesis of bile acid derivatives and biological evaluation against Trypanosoma cruzi” (Bioorg Med Chem, 2015).

Active and inactive are the calls of the source. The rule behind the calls is not given here.

For assay [1], the system named is Trypanosoma cruzi. Put plainly: Antiparasitic activity against Trypanosoma cruzi strain CL Brener epimastigotes after 12 days by ELISA reader. Type of assay: functional. Conditions: 288 h. In a few lines: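 CL Brener epimastigotes grown at 28 °C in LIT medium with 10% heat-inactivated FBS, hemin, streptomycin and penicillin. Seeded at final 5 × 10^6 cells/mL and exposed to compounds across 0.14–300 µM for 12 days at 28 °C. DMSO vehicle, final ≤0.5% (v/v). Growth read daily at 600 nm. IC50 taken from dose-response curves from three independent assays.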

For assay [2], the system named is Trypanosoma cruzi. Put plainly: Antiparasitic activity against Trypanosoma cruzi strain CL Brener epimastigotes at 300 uM after 12 days by ELISA reader. The assay is classed as functional. The essentials:
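T. cruzi CL Brener epimastigotes were grown at 28 °C in LIT medium with 10% heat-inactivated FBS, […], streptomycin and penicillin. Cells were seeded at 5 × 10^6 cells/mL with compound (0.14–300 µM, DMSO ≤0.5% v/v final) for 12 days at 28 °C. Benznidazole served as positive control, with drug-free and parasite-free controls. Growth was read daily at 600 nm in three independent assays.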

`CCOC(=O)CC[C@@H](C)[C@H]1CC[C@H]2[C@@H]3[C@H](OC(C)=O)C[C@@H]4C[C@H](O)CC[C@]4(C)[C@H]3CC[C@]12C` came in with a 50% inhibitory concentration (IC50) in the assay on Trypanosoma cruzi [1] of 295 µM.

For `CCOC(=O)CC[C@@H](C)[C@H]1CC[C@H]2[C@@H]3CC[C@@H]4C[C@H](OC(C)=O)CC[C@]4(C)[C@H]3CC[C@]12C`, the inhibition entry with Trypanosoma cruzi [2] was “inactive”. On to `CCOC(=O)CC[C@@H](C)[C@H]1CC[C@H]2[C@@H]3CC[C@@H]4C[C@H](O)CC[C@]4(C)[C@H]3CC[C@]12C`, for which half-maximal inhibition with Trypanosoma cruzi [1] (IC50) was put at 266 µM. In the case of `CCOC(=O)CC[C@@H](C)[C@H]1CC[C@H]2[C@@H]3[C@H](O)C[C@@H]4C[C@H](O)CC[C@]4(C)[C@H]3CC[C@]12C`, the inhibition result in the assay on Trypanosoma cruzi [2] was “inactive”. For `CC(=O)O[C@@H]1CC[C@@]2(C)[C@H](CC[C@@H]3[C@@H]2C[C@H](O)[C@]2(C)[C@@H]([C@H](C)CCC(=O)O)CC[C@@H]32)C1`, the inhibition result in the assay with Trypanosoma cruzi [2] was “inactive”.

For `CC(=O)O[C@@H]1CC[C@@]2(C)[C@@H](C1)C[C@@H](O)[C@@H]1[C@@H]2CC[C@]2(C)[C@@H]([C@H](C)CCC(=O)O)CC[C@@H]12`, the inhibition result in the assay with Trypanosoma cruzi [2] was “inactive”.

On to `CC(=O)O[C@@H]1CC[C@@]2(C)[C@@H](C1)C[C@@H](OC(C)=O)[C@@H]1[C@@H]2CC[C@]2(C)[C@@H]([C@H](C)CCC(=O)O)CC[C@@H]12`, for which the IC50 with Trypanosoma cruzi [1] was found to be 22.8 µM. Regarding `CCOC(=O)CC[C@@H](C)[C@H]1CC[C@H]2[C@@H]3CC[C@@H]4C[C@H](OC(C)=O)CC[C@]4(C)[C@H]3C[C@H](O)[C@]12C`, the inhibition entry in the assay on Trypanosoma cruzi [2] is “inactive”. The same measure, in the same setting: to `CCOC(=O)CC[C@@H](C)[C@H]1CC[C@H]2[C@@H]3CC[C@@H]4C[C@H](O)CC[C@]4(C)[C@H]3C[C@H](O)[C@]12C` belongs “inactive”. On to `C[C@H](CCC(=O)O)[C@H]1CC[C@H]2[C@@H]3[C@H](O)C[C@@H]4C[C@H](O)CC[C@]4(C)[C@H]3CC[C@]12C` [CHENODIOL], for which the inhibition result in the assay with Trypanosoma cruzi [2] is “inactive”. The same compound displayed an IC50 in the assay on Trypanosoma cruzi [1] of 236 µM. Turning to `CCOC(=O)CC[C@@H](C)[C@H]1CC[C@H]2[C@@H]3[C@H](O)C[C@@H]4C[C@H](OC(C)=O)CC[C@]4(C)[C@H]3CC[C@]12C`, the IC50 with Trypanosoma cruzi [1] was determined as 8.6 µM.

On to `CC(=O)O[C@H]1C[C@H]2[C@@H](CC[C@@H]3C[C@H](O)CC[C@@]32C)[C@@H]2CC[C@H]([C@H](C)CCC(=O)O)[C@@]12C`, for which the inhibition result with Trypanosoma cruzi [2] was “inactive”.

In general, IC50 refers to the concentration needed to halve the response being measured. A low value points to greater potency in that assay.
